This is a sample that favours compounds with a hit; in the whole collection about 3.4% have one here.
Cl transport mod: KCC2 cotransporter modulators, thallium flux, primary screen, cell-based, HEK293 KCC2, FluoZin-2 fluorescence, MLSMR; Solute carrier family 12 member 5 (Homo sapiens), Q9H2X9; KCC2 cells, thallium flux FluoZin-2 fluorescence; B-score of Tl+ flux slope (higher = more flux/activation; lower = inhibition) at 10 µM; 2.2% of 190,000 active; AID 1456, 2008;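 active means thallium flux slope and its plate-corrected score both differing from the plate sample mean at a set confidence after two filtering rounds, in either direction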;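 further: slope of fluorescence scaled to starting intensity during 10 to 20 s after thallium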
MDM2 E3 inh: MDM2-luciferase reporter signal enhancers, primary screen, MDM2 E3 ligase inhibitor project, cell-based, luminescence, 1536-well; E3 ubiquitin-protein ligase Mdm2 (Homo sapiens), Q00987; cell-based MDM2 ubiquitination luciferase reporter, 2 h; 0 = plate control, 100 = twice control, blank-subtracted; signal enhancement, % at 5 µM; 0.11% of 210,000 active;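 active means signal enhancement of 30% or more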;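 further: luminescence tracks abundance of the self-degrading MDM2-luciferase fusion protein; higher signal means inhibition of MDM2 E3 ligase activity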
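Assay system: stable mammalian line carrying autodegrading MDM2–luciferase fusion reporter; amount: 2000 cells seeded into each well; buffer or medium: DMEM; benchmarks: plate control and blank wells; signal: luciferase luminescence; timing: 2 h compound exposure at 37 °C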
ROMK primary: ROMK potassium channel modulators, primary screen, cell-based, thallium flux, MLSMR library; Tet-inducible ROMK, thallium flux fluorescence; actives lie on both sides; B-score at 10 µM; 2% of 130,000 active;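 active means signal ratio slope over the read window, or its plate-corrected B-score, at least 3 SD from the plate mean, either direction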;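 further: B-score of the F/F0 ratio slope over 7 to 12 s after thallium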
p97 inhibitor: inhibitors of human p97 ATPase, primary screen, biochemical; Transitional endoplasmic reticulum ATPase (Homo sapiens), P55072; recombinant p97 ATPase, Kinase-Glo ATP luminescence, 3 h; inhibition, % at 8 µM; 0.42% of 220,000 active; in the data active means inhibition above about 15%
Target sequence (P55072 whole entry, looked up): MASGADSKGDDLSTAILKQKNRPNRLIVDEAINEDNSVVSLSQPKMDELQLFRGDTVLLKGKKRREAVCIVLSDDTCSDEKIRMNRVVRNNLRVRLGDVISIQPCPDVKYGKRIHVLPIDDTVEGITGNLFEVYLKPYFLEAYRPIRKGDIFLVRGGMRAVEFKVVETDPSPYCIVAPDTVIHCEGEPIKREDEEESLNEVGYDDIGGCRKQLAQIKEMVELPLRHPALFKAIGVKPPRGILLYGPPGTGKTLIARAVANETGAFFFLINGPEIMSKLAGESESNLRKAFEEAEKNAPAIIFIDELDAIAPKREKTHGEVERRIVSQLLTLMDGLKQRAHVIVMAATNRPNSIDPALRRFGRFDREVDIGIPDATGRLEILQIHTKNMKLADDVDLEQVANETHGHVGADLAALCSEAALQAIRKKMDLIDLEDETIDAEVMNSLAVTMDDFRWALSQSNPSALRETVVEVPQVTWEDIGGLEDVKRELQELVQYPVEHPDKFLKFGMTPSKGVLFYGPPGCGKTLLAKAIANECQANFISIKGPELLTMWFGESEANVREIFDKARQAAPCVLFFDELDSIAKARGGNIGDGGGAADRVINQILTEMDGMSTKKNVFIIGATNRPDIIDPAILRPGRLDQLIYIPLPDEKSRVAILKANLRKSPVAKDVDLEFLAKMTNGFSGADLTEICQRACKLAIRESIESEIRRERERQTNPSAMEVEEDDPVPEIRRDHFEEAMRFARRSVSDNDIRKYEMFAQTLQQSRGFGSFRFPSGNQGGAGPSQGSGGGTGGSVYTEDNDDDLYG
DTT redox prof: compounds producing H2O2 with reducing agent – biochemical, NIH compound library profiling, artefact control for MLSCN library redox annotation, primary screen | DTT-dependent redox cycling H2O2, phenol red/HRP absorbance; 100% = 100 µM peroxide control, 0% = buffer | 0.03% of 200,000 active | activation, % at 10 µM;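 active means activation of at least 50% relative to the plate's high and low controls in the primary single-dose screen; inactive means activation below 50%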;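 further: compound incubated with DTT at 0.8 mM final as the reducing agent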
PKD1 inh: inhibitors of human PKD1 kinase, biochemical, fluorescence polarization; 0.056% of 200,000 active; PKD1 kinase fluorescence polarization assay; AID 797, 2007; Serine/threonine-protein kinase D1 (Homo sapiens), Q15139; inhibition, % (no concentration beside the values); in the data active means inhibition above about 50%
ROMK retest: ROMK channel modulator hit retest, confirmation, cell-based, thallium flux, duplicate, resupplied hits | shares compounds with ROMK primary | 54% of 3,000 active | fluorescence ratio; stronger effect = lower value | normalized thallium flux (F/F0 slope) at 10 µM;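 active means Flux at 10 µM at least 3 SD below or above vehicle control mean in one or both replicates; inconclusive means no clear call, values can overlap the other calls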
A number is an active result; . = inactive; ? = inconclusive; / = no result shown.

SMILES	Cl transport mod	MDM2 E3 inh	ROMK primary	p97 inhibitor	DTT redox prof	PKD1 inh	ROMK retest
CCOc1ccc(S(=O)(=O)NCCC(=O)NCc2ccco2)cc1	.	.	.	.	.	.	/
CCC(=O)Nc1nc2ccc(NC(=O)c3cc(OC)c(OC)c(OC)c3)cc2s1	.	.	/	.	.	.	0.064
CCC(=O)Oc1ccc2c(c1)OC1(OC(C)=O)OC(C)CC1=C2C (stereo not given)	.	.	/	.	/	/	/
COc1ccc(CSCC(=O)NN=C2CCN(C)CC2)cc1	.	.	.	.	.	.	/
Cc1c(CCOC(=O)C23CC4(C)CC(C)(CC(C)(C4)C2)C3)sc[n+]1CC(=O)c1ccccc1	.	.	.	.	.	.	/
O=C1C=C(c2ccccc2)C(=O)N1Nc1ccccc1	/	.	-3.57	.	.	.	0.0606
CCN1CCN(C(c2nnnn2Cc2ccc3c(c2)OCO3)C(C)C)CC1 (stereo not given)	.	.	/	.	.	.	/
c1ccc(NCc2ccccn2)cc1	.	.	.	.	.	.	/
CCCCN(C)C(=O)C1CCN(Cc2ccc(OCc3ccccc3)cc2)CC1	.	.	-4.43	.	.	.	0.0608
N#C/C(=C/c1cc(Br)cs1)C(=O)NCC1CCCO1 (stereo not given)	.	.	/	.	.	.	0.064
CCOC(=O)c1c(NC(=O)c2c(Br)cnn2C)c(C#N)nn1-c1ccccc1	.	.	/	.	.	.	/
Cc1ccc2cc(CN(CC3CCCO3)C(=S)NCc3ccco3)c(=O)[nH]c2c1C (stereo not given)	.	.	/	.	.	.	.
COc1ccc(Cn2c(=S)[nH]c3cc(OC)c(OC)cc3c2=O)cc1	.	.	.	.	.	.	/
COc1cccc(/C=N/NC(=O)CCc2c(C)n[nH]c2C)c1	.	.	.	.	.	.	/
COc1ccc(NC(=O)Nc2ccc(F)cc2F)c(C)c1	/	.	.	.	.	.	/
CN1N=C(C(=O)N2CCCC(C(=O)c3cccc(C(F)(F)F)c3)C2)CCC1=O (stereo not given)	.	.	.	.	.	.	/
CC1=Nc2cc(C(=O)NCCCOC(C)C)ccc2Sc2ccc(C)cc21	.	.	4.32	.	.	.	.
C#CCNC(=O)C1=C[C@H](c2csc3ccccc23)[C@@H](CCCO)[C@H](OCC)O1	.	/	/	.	.	.	/
COc1cc(C2CC(=O)c3c([nH]c(C(=O)OCCOC(C)C)c3C)C2)cc(OC)c1OC (stereo not given)	.	.	/	.	.	.	0.0633
O=[N+]([O-])c1ccccc1/C=N/n1c(-c2cccnc2)n[nH]c1=S	.	.	/	.	.	.	/
Cn1c(Cc2ccccc2)nnc1SCc1nc2ccccc2c(=O)[nH]1	.	.	.	.	.	.	.
Oc1c(Br)cc(Br)cc1C=NCc1ccccc1	.	.	3.92	.	.	.	?
O=C(NNC1CC(=O)N(c2ccc(Br)cc2)C1=O)c1cccs1 (stereo not given)	.	/	/	.	/	/	/
O=C(O)CCN1C(=O)CC(N2C(=O)/C(=C/c3ccc(Cl)cc3)SC2=S)C1=O (stereo not given)	.	.	-2	.	.	.	0.044
COc1ccccc1NS(=O)(=O)c1cccc(C(=O)NNC(=O)C(NC(N)=O)C(C)C)c1 (stereo not given)	.	.	/	.	/	/	/
SMILES	Cl transport mod	MDM2 E3 inh	ROMK primary	p97 inhibitor	DTT redox prof	PKD1 inh	ROMK retest
Clc1ccc(CNc2ccc(CNc3ncn[nH]3)cc2)c(Cl)c1	.	.	.	.	/	/	/
Cc1cc(/C=N/n2cnnc2)c(C)n1-c1ccc(Cl)cc1Cl	.	.	3.2	.	.	.	?
CCc1ccccc1NS(=O)(=O)c1ccc(SC)cc1	.	.	-1.59	.	.	.	0.0655
Cc1n[nH]c(C)c1S(=O)(=O)N1CCCC(C(=O)N2CCc3ccccc32)C1 (stereo not given)	/	.	/	.	.	.	/
O=C(N/N=C/c1cn(-c2ccccc2)nc1-c1ccccc1)c1ccco1	.	.	/	.	.	.	/
OCCn1c(-c2ccc3c(c2)OCO3)csc1=Nc1ccccc1	/	.	/	.	.	.	/
COc1ccccc1/C=N/NC(=O)CC(=O)Nc1ccc(Cl)c(Cl)c1	.	.	-3.8	.	.	.	.
O=C(NCCc1ccccc1)C1CCCN(S(=O)(=O)c2cnc[nH]2)C1 (stereo not given)	/	.	/	.	.	.	/
O=C1C2CCCCN2C(=O)N1CCN1CCN(c2ccc([N+](=O)[O-])cc2)CC1 (stereo not given)	/	.	-2.83	.	.	.	0.0473
CC(CCc1ccccc1)NC(=O)/C=C/c1ccc(F)cc1 (stereo not given)	.	.	2.1	.	.	.	.
O=C1CC(c2ccc(F)cc2)Sc2nc(C34CC5CC(CC(C5)C3)C4)nn21 (stereo not given)	.	.	/	.	.	.	/
CSc1nc2[nH]c3c(c2c2nnnn12)CCCC3	.	.	/	.	.	.	.
CC(C)(C)n1ncc2c(=O)n(CC(=O)NCc3ccc(F)cc3)cnc21	.	.	3.9	.	.	.	.
O=C(/C=C/c1ccc(Br)cc1)NC(=S)Nc1ccc(S(=O)(=O)Nc2nccs2)cc1	.	.	/	.	.	.	/
CCCCC1CCC(c2nc(-c3cccnc3)no2)CC1 (stereo not given)	.	.	/	.	.	.	.
Cn1c(=O)n(C)c2cc(NS(=O)(=O)c3ccc4c(c3)CCCC4)ccc21	/	.	-2.03	.	.	.	?
COc1ccc(N=C2SC(C(=O)Nc3ccc(OC)cc3)CC(=O)N2CCN2CCOCC2)cc1 (stereo not given)	.	.	.	.	.	.	/
Cc1cccc(C)c1OCc1n[nH]c(=S)n1-c1ccccc1	/	.	.	.	.	.	/
CC(Cc1cccs1)NC(=S)Nc1ccccc1 (stereo not given)	.	.	.	.	.	.	/
CCCC(=O)OCCNc1cc(Sc2nccn2C)c2nonc2c1[N+](=O)[O-]	.	.	-4.7	.	.	.	0.051
Cc1ccc(OCC(=O)Nc2cccc(-c3nnc(-c4ccccc4)o3)c2)cc1	.	.	/	.	.	.	.
O=C(NC1CC1)c1ccc(COc2ccc(F)cc2)o1	.	.	.	.	.	.	/
COc1ccc(C2=C(SC)CC2=NC(C)(C)C)cc1	.	.	-4.7	.	.	.	0.046
COc1cc(NC(=O)CN2CCN(c3ccccc3O)CC2)c(C)cc1[N+](=O)[O-]	.	.	-4.4	.	.	.	0.049
O=C(Nc1ccc(Cl)cc1Cl)N1CCN(c2ncccn2)CC1	.	.	-3.8	.	.	.	.
CC1=Nc2cc(C(=O)NCCCOC(C)C)ccc2Sc2ccccc21	.	.	2.9	.	.	.	.

Bioassay records as filed in PubChem.
